Reference: ChEMBL document CHEMBL4665627 (Eur J Med Chem, 2019)
≈ marks a conversion by molar mass, not a printed value.

Columns and labels:
Format in all cases: functional
Candida tropicalis = assay: Antifungal activity against Candida tropicalis assessed as inhibition of fungal growth after 24 hrs by CLSI protocol based two fold serial dilution method
In short: (§1)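 Two-fold serial broth dilution in 96-well plates following CLSI; MIC (mM) taken as the lowest concentration giving complete growth inhibition; MIC values from three independent experiments.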

Klebsiella pneumoniae = assay: Antibacterial activity against Klebsiella pneumoniae assessed as inhibition of bacterial growth after 24 hrs by CLSI protocol based two fold serial dilution method; in short: as §1
Enterococcus faecalis = assay: Antibacterial activity against Enterococcus faecalis assessed as inhibition of bacterial growth after 24 hrs by CLSI protocol based two fold serial dilution method; in short: as §1
Candida albicans [1] = assay: Antifungal activity against Candida albicans ATCC 90023 assessed as inhibition of fungal growth after 24 hrs by CLSI protocol based two fold serial dilution method; in short: as §1
Escherichia coli [2] = assay: Antibacterial activity against Escherichia coli ATCC 25922 assessed as inhibition of bacterial growth after 24 hrs by CLSI protocol based two fold serial dilution method; in short: as §1
Staphylococcus aureus [3] = assay: Antibacterial activity against Staphylococcus aureus ATCC 25923 assessed as inhibition of bacterial growth after 24 hrs by CLSI protocol based two fold serial dilution method; in short: as §1
Staphylococcus aureus [4] = assay: Antibacterial activity against Staphylococcus aureus ATCC 29213 assessed as inhibition of bacterial growth after 24 hrs by CLSI protocol based two fold serial dilution method
Acinetobacter baumannii = assay: Antibacterial activity against Acinetobacter baumannii assessed as inhibition of bacterial growth after 24 hrs by CLSI protocol based two fold serial dilution method; in short: as §1
Candida parapsilosis = assay: Antifungal activity against Candida parapsilosis ATCC 22019 assessed as inhibition of fungal growth after 24 hrs by CLSI protocol based two fold serial dilution method; details: Lodderomyces parapsilosis; in short: as §1
Pseudomonas aeruginosa [5] = assay: Antibacterial activity against Pseudomonas aeruginosa ATCC 27853 assessed as inhibition of bacterial growth after 24 hrs by CLSI protocol based two fold serial dilution method; in short: as §1
Aspergillus fumigatus = assay: Antifungal activity against Aspergillus fumigatus assessed as inhibition of fungal growth after 24 hrs by CLSI protocol based two fold serial dilution method; in short: as §1
Staphylococcus aureus [6] = assay: Antibacterial activity against methicillin-resistant Staphylococcus aureus N315 assessed as inhibition of bacterial growth after 24 hrs by CLSI protocol based two fold serial dilution method
Staphylococcus aureus [7] = assay: Antibacterial activity against Staphylococcus aureus assessed as inhibition of bacterial growth after 24 hrs by CLSI protocol based two fold serial dilution method; in short: as §1
Candida albicans [8] = assay: Antifungal activity against Candida albicans assessed as inhibition of fungal growth after 24 hrs by CLSI protocol based two fold serial dilution method; in short: as §1
Pseudomonas aeruginosa [9] = assay: Antibacterial activity against Pseudomonas aeruginosa assessed as inhibition of bacterial growth after 24 hrs by CLSI protocol based two fold serial dilution method; in short: as §1
Escherichia coli [10] = assay: Antibacterial activity against Escherichia coli assessed as inhibition of bacterial growth after 24 hrs by CLSI protocol based two fold serial dilution method; in short: as §1

## CCn1cc(-c2csc(N)n2)c(=O)c2cc(F)c(N3CCN(CC(=O)N(C(C)C)C(C)C)CC3)cc21
Candida tropicalis
  MIC: 498 µM (≈ 256 µg/mL)
Klebsiella pneumoniae
  MIC: 498 µM (≈ 256 µg/mL)
Enterococcus faecalis
  MIC: 249 µM (≈ 128 µg/mL)
Candida albicans [1]
  MIC: 498 µM (≈ 256 µg/mL)
Escherichia coli [2]
  MIC: 498 µM (≈ 256 µg/mL)
Staphylococcus aureus [3]
  MIC: 249 µM (≈ 128 µg/mL)
Staphylococcus aureus [4]
  MIC: 249 µM (≈ 128 µg/mL)
Acinetobacter baumannii
  MIC: 249 µM (≈ 128 µg/mL)
Candida parapsilosis
  MIC: 996 µM (≈ 513 µg/mL)
Pseudomonas aeruginosa [5]
  MIC: 249 µM (≈ 128 µg/mL)
Aspergillus fumigatus
  MIC: 498 µM (≈ 256 µg/mL)
Staphylococcus aureus [6]
  MIC: 124 µM (≈ 63.8 µg/mL)
Staphylococcus aureus [7]
  MIC: 62 µM (≈ 31.9 µg/mL)
Candida albicans [8]
  MIC: 996 µM (≈ 513 µg/mL)
Pseudomonas aeruginosa [9]
  MIC: 249 µM (≈ 128 µg/mL)
Escherichia coli [10]
  MIC: 498 µM (≈ 256 µg/mL)

## CCCN1CCN(c2cc3c(cc2F)c(=O)c(-c2csc(N)n2)cn3CC)CC1
Candida tropicalis
  MIC: 308 µM (≈ 128 µg/mL)
Klebsiella pneumoniae
  MIC: 154 µM (≈ 64 µg/mL)
Enterococcus faecalis
  MIC: 154 µM (≈ 64 µg/mL)
Candida albicans [1]
  MIC: 308 µM (≈ 128 µg/mL)
Escherichia coli [2]
  MIC: 308 µM (≈ 128 µg/mL)
Staphylococcus aureus [3]
  MIC: 154 µM (≈ 64 µg/mL)
Staphylococcus aureus [4]
  MIC: 617 µM (≈ 256 µg/mL)
Acinetobacter baumannii
  MIC: 154 µM (≈ 64 µg/mL)
Candida parapsilosis
  MIC: 308 µM (≈ 128 µg/mL)
Pseudomonas aeruginosa [5]
  MIC: 154 µM (≈ 64 µg/mL)
Aspergillus fumigatus
  MIC: 154 µM (≈ 64 µg/mL)
Staphylococcus aureus [6]
  MIC: 308 µM (≈ 128 µg/mL)
Staphylococcus aureus [7]
  MIC: 308 µM (≈ 128 µg/mL)
Candida albicans [8]
  MIC: 308 µM (≈ 128 µg/mL)
Pseudomonas aeruginosa [9]
  MIC: 617 µM (≈ 256 µg/mL)
Escherichia coli [10]
  MIC: 308 µM (≈ 128 µg/mL)

## C#CCN1CCN(c2cc3c(cc2F)c(=O)c(-c2csc(N)n2)cn3CC)CC1
Candida tropicalis
  MIC: 39 µM (≈ 16 µg/mL)
Klebsiella pneumoniae
  MIC: 10 µM (≈ 4.12 µg/mL)
Enterococcus faecalis
  MIC: 19 µM (≈ 7.82 µg/mL)
Candida albicans [1]
  MIC: 19 µM (≈ 7.82 µg/mL)
Escherichia coli [2]
  MIC: 19 µM (≈ 7.82 µg/mL)
Staphylococcus aureus [3]
  MIC: 39 µM (≈ 16 µg/mL)
Staphylococcus aureus [4]
  MIC: 5 µM (≈ 2.06 µg/mL)
Acinetobacter baumannii
  MIC: 19 µM (≈ 7.82 µg/mL)
Candida parapsilosis
  MIC: 10 µM (≈ 4.12 µg/mL)
Pseudomonas aeruginosa [5]
  MIC: 5 µM (≈ 2.06 µg/mL)
Aspergillus fumigatus
  MIC: 19 µM (≈ 7.82 µg/mL)
Staphylococcus aureus [6]
  MIC: 20 µM (≈ 8.23 µg/mL)
Staphylococcus aureus [7]
  MIC: 19 µM (≈ 7.82 µg/mL)
Candida albicans [8]
  MIC: 19 µM (≈ 7.82 µg/mL)
Pseudomonas aeruginosa [9]
  MIC: 19 µM (≈ 7.82 µg/mL)
Escherichia coli [10]
  MIC: 156 µM (≈ 64.2 µg/mL)

## CCn1cc(-c2csc(N)n2)c(=O)c2cc(F)c(N3CCNCC3)cc21
Candida tropicalis
  MIC: 685 µM (≈ 256 µg/mL)
Klebsiella pneumoniae
  MIC: 171 µM (≈ 63.9 µg/mL)
Enterococcus faecalis
  MIC: 171 µM (≈ 63.9 µg/mL)
Candida albicans [1]
  MIC: 171 µM (≈ 63.9 µg/mL)
Escherichia coli [2]
  MIC: 343 µM (≈ 128 µg/mL)
Staphylococcus aureus [3]
  MIC: 171 µM (≈ 63.9 µg/mL)
Staphylococcus aureus [4]
  MIC: 343 µM (≈ 128 µg/mL)
Acinetobacter baumannii
  MIC: 343 µM (≈ 128 µg/mL)
Candida parapsilosis
  MIC: 343 µM (≈ 128 µg/mL)
Pseudomonas aeruginosa [5]
  MIC: 343 µM (≈ 128 µg/mL)
Aspergillus fumigatus
  MIC: 343 µM (≈ 128 µg/mL)
Staphylococcus aureus [6]
  MIC: 171 µM (≈ 63.9 µg/mL)
Staphylococcus aureus [7]
  MIC: 86 µM (≈ 32.1 µg/mL)
Candida albicans [8]
  MIC: 171 µM (≈ 63.9 µg/mL)
Pseudomonas aeruginosa [9]
  MIC: 21 µM (≈ 7.84 µg/mL)
Escherichia coli [10]
  MIC: 171 µM (≈ 63.9 µg/mL)

## CCn1cc(-c2csc(N)n2)c(=O)c2cc(F)c(N3CCN(C=O)CC3)cc21
Candida tropicalis
  MIC: 638 µM (≈ 256 µg/mL)
Klebsiella pneumoniae
  MIC: 319 µM (≈ 128 µg/mL)
Enterococcus faecalis
  MIC: 319 µM (≈ 128 µg/mL)
Candida albicans [1]
  MIC: 166 µM (≈ 66.6 µg/mL)
Escherichia coli [2]
  MIC: 160 µM (≈ 64.2 µg/mL)
Staphylococcus aureus [3]
  MIC: 160 µM (≈ 64.2 µg/mL)
Staphylococcus aureus [4]
  MIC: 638 µM (≈ 256 µg/mL)
Acinetobacter baumannii
  MIC: 319 µM (≈ 128 µg/mL)
Candida parapsilosis
  MIC: 160 µM (≈ 64.2 µg/mL)
Pseudomonas aeruginosa [5]
  MIC: 80 µM (≈ 32.1 µg/mL)
Aspergillus fumigatus
  MIC: 638 µM (≈ 256 µg/mL)
Staphylococcus aureus [6]
  MIC: 638 µM (≈ 256 µg/mL)
Staphylococcus aureus [7]
  MIC: 638 µM (≈ 256 µg/mL)
Candida albicans [8]
  MIC: 160 µM (≈ 64.2 µg/mL)
Pseudomonas aeruginosa [9]
  MIC: 638 µM (≈ 256 µg/mL)
Escherichia coli [10]
  MIC: 638 µM (≈ 256 µg/mL)
